# Measurements as given in ChEMBL document CHEMBL1800059, “Spiroindane based amides as potent and selective MC4R agonists for the treatment of obesity” (Bioorg Med Chem Lett, 2010).
# Experiments:
# [1] = molecular target: T1, Melanocortin receptor 4 (Homo sapiens, UniProt P32245); assay: Agonist activity at human MC4R expressed in CHO cells assessed as increase of alpha-MSH-stimulated cAMP release pretreated for 10 mins before alpha-MSH challenge measured after 40 mins relative to alpha-MSH; assay type: functional, cell-based
# T1 sequence (P32245 whole entry): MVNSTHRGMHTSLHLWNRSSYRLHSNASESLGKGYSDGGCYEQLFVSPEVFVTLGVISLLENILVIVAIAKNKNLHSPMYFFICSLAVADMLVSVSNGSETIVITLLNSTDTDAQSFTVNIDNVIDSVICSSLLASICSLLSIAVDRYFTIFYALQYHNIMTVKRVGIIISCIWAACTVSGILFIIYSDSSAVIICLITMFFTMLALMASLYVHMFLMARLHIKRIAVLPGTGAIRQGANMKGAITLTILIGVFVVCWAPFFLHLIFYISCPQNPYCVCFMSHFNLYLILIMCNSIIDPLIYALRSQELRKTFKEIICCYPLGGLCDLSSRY
# Summary of the method: (§1)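 Each value is the mean of at least three repeat measurements. Functional read-outs give EC50 with % maximal activation.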
# [2] = molecular target: T1, Melanocortin receptor 4; assay: Displacement of [125I]-NDP-R-MSH from human MC4R expressed in CHO cells after 1.5 hrs by scintillation counting; assay type: cell-based; summary of the method: as §1
# [3] = Agonist activity at human MC1bR expressed in CHO cells assessed as increase of alpha-MSH-stimulated cAMP release pretreated for 10 mins before alpha-MSH challenge measured after 40 mins relative to alpha-MSH; assay type: functional; summary of the method: as §1
# [4] = molecular target: T1, Melanocortin receptor 4; assay: Agonist activity at human MC4R expressed in CHO cells assessed as increase of alpha-MSH-stimulated cAMP release pretreated for 10 mins before alpha-MSH challenge measured after 40 mins; assay type: functional, cell-based; summary of the method: as §1
# [5] = Agonist activity at human MC1bR expressed in CHO cells assessed as increase of alpha-MSH-stimulated cAMP release pretreated for 10 mins before alpha-MSH challenge measured after 40 mins; assay type: functional, cell-based; summary of the method: as §1
# [6] = Oral bioavailability in Sprague-Dawley rat at 4 mg/kg; assay type: ADME, organism-based; settings: in vivo
# [7] = Clearance in Sprague-Dawley rat at 1 mg/kg, iv and 4 mg/kg, po; assay type: ADME, organism-based; settings: in vivo
# [8] = test system: Rattus norvegicus; assay: Dose-normalized AUC in Sprague-Dawley rat at 1 mg/kg, iv and 4 mg/kg, po; assay type: ADME, organism-based; settings: in vivo
# [9] = Half life in Sprague-Dawley rat at 1 mg/kg, iv and 4 mg/kg, po; assay type: ADME, organism-based; settings: in vivo
# [10] = Volume of distribution at steady state in Sprague-Dawley rat at 1 mg/kg, iv and 4 mg/kg, po; assay type: ADME, organism-based; settings: in vivo, read-out: Vdss
SMILES,Activity [1],IC50 [2],Activity [3],EC50 [4],EC50 [5],bioavailability [6],clearance [7],AUC/dose [8],half-life [9],Vd [10]
CO[C@@H]1CCN(C(=O)C(C)(C)[C@H]2CC3(CCN(C(=O)[C@@H]4CN(C(C)(C)C)C[C@H]4c4ccc(F)cc4F)CC3)c3cc(Cl)c(C)cc32)C1,111%,1.4 nM,67%,0.69 nM,103 nM,–,–,–,–,–
Cc1cc2c(cc1Cl)C1(CCN(C(=O)[C@@H]3CN(C(C)(C)C)C[C@H]3c3ccc(F)cc3F)CC1)C[C@@H]2C(C)(C)C(=O)N1CC[C@H](F)C1,106%,1.4 nM,68%,0.98 nM,203 nM,–,–,–,–,–
CNC(=O)C(C)(C)[C@@H]1CC2(CCN(C(=O)[C@@H]3CN(C(C)(C)C)C[C@H]3c3ccc(F)cc3F)CC2)c2cc(Cl)c(C)cc21,86%,47 nM,38%,12 nM,1380 nM,–,–,–,–,–
Cc1cc2c(cc1Cl)C1(CCN(C(=O)[C@@H]3CN(C(C)(C)C)C[C@H]3c3ccc(F)cc3F)CC1)C[C@@H]2C(C)(C)C(=O)NCC(C)C,92%,6.6 nM,45%,27 nM,2050 nM,–,–,–,–,–
Cc1cc2c(cc1Cl)C1(CCN(C(=O)[C@@H]3CN(C(C)(C)C)C[C@H]3c3ccc(F)cc3F)CC1)C[C@@H]2C(C)(C)C(=O)NCC(F)(F)F,89%,5.4 nM,30%,4.2 nM,838 nM,–,–,–,–,–
Cc1cc2c(cc1Cl)C1(CCN(C(=O)[C@@H]3CN(C(C)(C)C)C[C@H]3c3ccc(F)cc3F)CC1)C[C@@H]2C(C)(C)C(=O)N1CCCC1,73%,1.8 nM,60%,1 nM,223 nM,–,–,–,–,–
Cc1cc2c(cc1Cl)C1(CCN(C(=O)[C@@H]3CN(C(C)(C)C)C[C@H]3c3ccc(F)cc3F)CC1)C[C@@H]2C(C)(C)C(=O)N1CC[C@@H](O)C1,98%,0.53 nM,71%,0.25 nM,33 nM,–,–,–,–,–
CC(=O)N(C)C(C)(C)[C@@H]1CC2(CCN(C(=O)[C@@H]3CN(C(C)(C)C)C[C@H]3c3ccc(F)cc3F)CC2)c2cc(Cl)c(C)cc21,112%,8.5 nM,35%,2.1 nM,494 nM,22%,9.1 mL/min/kg,0.83 µM·h/mg/kg,15.1 h,10.4 L/kg
Cc1cc2c(cc1Cl)C1(CCN(C(=O)[C@@H]3CN(C(C)(C)C)C[C@H]3c3ccc(F)cc3F)CC1)C[C@@H]2C(C)(C)C(=O)N1CCC(F)(F)C1,96%,2 nM,54%,3.8 nM,285 nM,–,–,–,–,–
Cc1cc2c(cc1Cl)C1(CCN(C(=O)[C@@H]3CN(C(C)(C)C)C[C@H]3c3ccc(F)cc3F)CC1)C[C@@H]2C(C)(C)C(=O)N1CC[C@@H](F)C1,87%,1.6 nM,69%,1.1 nM,122 nM,–,–,–,–,–
CC(=O)N(C)C(C)(C)[C@H]1CC2(CCN(C(=O)[C@@H]3CN(C(C)(C)C)C[C@H]3c3ccc(F)cc3F)CC2)c2cc(Cl)c(C)cc21,83%,2.5 nM,41%,4.3 nM,270 nM,–,–,–,–,–
Cc1cc2c(cc1Cl)C1(CCN(C(=O)[C@@H]3CN(C(C)(C)C)C[C@H]3c3ccc(F)cc3F)CC1)C[C@@H]2C(C)(C)C(=O)NC1CCOCC1,92%,2.5 nM,74%,2.3 nM,260 nM,–,–,–,–,–
CCN(C)C(=O)C(C)(C)[C@H]1CC2(CCN(C(=O)[C@@H]3CN(C(C)(C)C)C[C@H]3c3ccc(F)cc3F)CC2)c2cc(Cl)c(C)cc21,103%,2.1 nM,69%,1.6 nM,355 nM,–,–,–,–,–
Cc1cc2c(cc1Cl)C1(CCN(C(=O)[C@@H]3CN(C(C)(C)C)C[C@H]3c3ccc(F)cc3F)CC1)C[C@@H]2C(C)(C)C(=O)N1CC[C@H](O)C1,88%,0.89 nM,93%,0.37 nM,29 nM,–,–,–,–,–
Cc1cc2c(cc1Cl)C1(CCN(C(=O)[C@@H]3CN(C(C)(C)C)C[C@H]3c3ccc(F)cc3F)CC1)C[C@@H]2C(C)(C)C(=O)NC(C)(C)CO,89%,3.9 nM,53%,1.9 nM,218 nM,–,–,–,–,–
Cc1cc2c(cc1Cl)C1(CCN(C(=O)[C@@H]3CN(C(C)(C)C)C[C@H]3c3ccc(F)cc3F)CC1)C[C@H]2C(C)(C)C(=O)N(C)C,80%,59 nM,17%,53 nM,5000 nM,–,–,–,–,–
Cc1cc2c(cc1Cl)C1(CCN(C(=O)[C@@H]3CN(C(C)(C)C)C[C@H]3c3ccc(F)cc3F)CC1)C[C@@H]2C(C)(C)C(=O)N1CCC1,88%,1.1 nM,72%,0.59 nM,238 nM,–,–,–,–,–

SMILES,Activity [1],IC50 [2],Activity [3],EC50 [4],EC50 [5],bioavailability [6],clearance [7],AUC/dose [8],half-life [9],Vd [10]
Cc1cc2c(cc1Cl)C1(CCN(C(=O)[C@@H]3CN(C(C)(C)C)C[C@H]3c3ccc(F)cc3F)CC1)C[C@@H]2C(C)(C)C(=O)NCc1ccccc1,79%,12 nM,29%,42 nM,935 nM,–,–,–,–,–
Cc1cc2c(cc1Cl)C1(CCN(C(=O)[C@@H]3CN(C(C)(C)C)C[C@H]3c3ccc(F)cc3F)CC1)C[C@@H]2C(C)(C)C(=O)NCCF,84%,2.6 nM,48%,1.1 nM,260 nM,–,–,–,–,–
Cc1cc2c(cc1Cl)C1(CCN(C(=O)[C@@H]3CN(C(C)(C)C)C[C@H]3c3ccc(F)cc3F)CC1)C[C@@H]2C(C)(C)C(=O)NC1CC1,95%,2.2 nM,50%,0.8 nM,243 nM,–,–,–,–,–
Cc1cc2c(cc1Cl)C1(CCN(C(=O)[C@@H]3CN(C(C)(C)C)C[C@H]3c3ccc(F)cc3F)CC1)C[C@H]2C(C)(C)C(=O)NC1CC1,95%,55 nM,20%,28 nM,1120 nM,–,–,–,–,–
Cc1cc2c(cc1Cl)C1(CCN(C(=O)[C@@H]3CN(C(C)(C)C)C[C@H]3c3ccc(F)cc3F)CC1)C[C@@H]2C(C)(C)C(=O)N1CCOCC1,94%,0.85 nM,66%,0.38 nM,84 nM,–,–,–,–,–
CNC(=O)C(C)(C)[C@H]1CC2(CCN(C(=O)[C@@H]3CN(C(C)(C)C)C[C@H]3c3ccc(F)cc3F)CC2)c2cc(Cl)c(C)cc21,94%,2.6 nM,60%,0.91 nM,323 nM,–,–,–,–,–
CCNC(=O)C(C)(C)[C@H]1CC2(CCN(C(=O)[C@@H]3CN(C(C)(C)C)C[C@H]3c3ccc(F)cc3F)CC2)c2cc(Cl)c(C)cc21,100%,3.1 nM,50%,1.4 nM,295 nM,–,–,–,–,–
CO[C@H]1CCN(C(=O)C(C)(C)[C@H]2CC3(CCN(C(=O)[C@@H]4CN(C(C)(C)C)C[C@H]4c4ccc(F)cc4F)CC3)c3cc(Cl)c(C)cc32)C1,112%,2.3 nM,71%,1.2 nM,102 nM,–,–,–,–,–
CCNC(=O)C(C)(C)[C@@H]1CC2(CCN(C(=O)[C@@H]3CN(C(C)(C)C)C[C@H]3c3ccc(F)cc3F)CC2)c2cc(Cl)c(C)cc21,96%,53 nM,26%,32 nM,1420 nM,–,–,–,–,–
CCN(CC)C(=O)C(C)(C)[C@H]1CC2(CCN(C(=O)[C@@H]3CN(C(C)(C)C)C[C@H]3c3ccc(F)cc3F)CC2)c2cc(Cl)c(C)cc21,81%,2.6 nM,67%,1.7 nM,168 nM,–,–,–,–,–
Cc1cc2c(cc1Cl)C1(CCN(C(=O)[C@@H]3CN(C(C)(C)C)C[C@H]3c3ccc(F)cc3F)CC1)C[C@@H]2C(C)(C)C(=O)NCCO,100%,2.6 nM,56%,1.3 nM,83 nM,–,–,–,–,–
Cc1cc2c(cc1Cl)C1(CCN(C(=O)[C@@H]3CN(C(C)(C)C)C[C@H]3c3ccc(F)cc3F)CC1)C[C@@H]2C(C)(C)C(=O)NC(C)C,92%,5.9 nM,45%,2.9 nM,435 nM,–,–,–,–,–
Cc1cc2c(cc1Cl)C1(CCN(C(=O)[C@@H]3CN(C(C)(C)C)C[C@H]3c3ccc(F)cc3F)CC1)C[C@@H]2C(C)(C)C(=O)NC(C)(C)C,76%,12 nM,47%,9.9 nM,1030 nM,–,–,–,–,–
Cc1cc2c(cc1Cl)C1(CCN(C(=O)[C@@H]3CN(C(C)(C)C)C[C@H]3c3ccc(F)cc3F)CC1)C[C@@H]2C(C)(C)C(=O)N1C[C@@H]2C[C@H]1CO2,96%,1.6 nM,72%,0.76 nM,69 nM,–,–,–,–,–
Cc1cc2c(cc1Cl)C1(CCN(C(=O)[C@@H]3CN(C(C)(C)C)C[C@H]3c3ccc(F)cc3F)CC1)C[C@H]2C(C)(C)C(=O)NCC(F)(F)F,78%,93 nM,5%,307 nM,–,–,–,–,–,–
CC(=O)NC(C)(C)[C@H]1CC2(CCN(C(=O)[C@@H]3CN(C(C)(C)C)C[C@H]3c3ccc(F)cc3F)CC2)c2cc(Cl)c(C)cc21,90%,4.5 nM,43%,3.3 nM,260 nM,–,–,–,–,–
